Activity calls are given as the source filed them. The rule behind the calls is not given here.
Legend:
[1] = system: Primary neuron; experiment: Potentiation of AMPA receptor in rat embryonic cortex primary neuronal culture assessed as concentration required to 2-fold increase in AMPA-induced membrane depolarization by microplate reader; assay type: cell membranes
In short: (§1)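 Primary cultures of rat embryonic cortical neurons; depolarization evoked by 300 μM AMPA read with fluorescent membrane potential dyes on an imaging plate reader. EC2× is the modulator level doubling the AMPA response (geometric mean, 95% CI).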

[2] = system: Primary neuron; experiment: Positive allosteric modulation of AMPA receptor in rat embryonic cortex primary neuronal culture assessed as maximal increase in AMPA-induced membrane depolarization normalized to AMPA-evoked response by microplate reader; assay type: cell membranes; in short: as §1
[3] = species: Rattus norvegicus; experiment: Positive allosteric modulation of AMPA receptor in rat hippocampal slice assessed as increase in AMPA-mediated presynaptic noradrenaline release; assay type: tissue-based; parameters: concentration or dose not given beside the values; conditions: Hippocampus
In short: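 Rat hippocampal slices, [3H]noradrenaline release evoked by (S)-AMPA 10 μM, modulator at 300 μM; release given as percent of (S)-AMPA alone taken as 100%.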

[4] = Positive allosteric modulation of AMPA receptor in rat embryonic cortex primary neuronal culture assessed as increase in AMPA-induced membrane depolarization by microplate reader; assay type: cell membranes; conditions: primary neuron; in short: as §1
[5] = species: Rattus norvegicus; experiment: Positive allosteric modulation of AMPA receptor in rat hippocampal slice assessed as area of AMPA-mediated […] postsynaptic field potential in CA1 area at 3 uM; assay type: tissue-based; conditions: Hippocampus
In short: (§2)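 Rat hippocampal slices perfused with medium containing 1.2 mM Mg2+; field EPSPs recorded in CA1 after electrical stimulation of Schaffer collaterals. Area, amplitude and half-width normalized to the 10 min baseline as 100%, reported as percent increase, mean ± SEM (n = 3–4).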

[6] = species: Rattus norvegicus; experiment: Positive allosteric modulation of AMPA receptor in rat hippocampal slice assessed as area of AMPA-mediated […] postsynaptic field potential in CA1 area at 10 uM; assay type: tissue-based; conditions: Hippocampus; in short: as §2
[7] = species: Rattus norvegicus; experiment: Positive allosteric modulation of AMPA receptor in rat hippocampal slice assessed as amplitude of AMPA-mediated […] postsynaptic field potential in CA1 area at 3 uM; assay type: tissue-based; conditions: Hippocampus; in short: as §2
[8] = species: Rattus norvegicus; experiment: Positive allosteric modulation of AMPA receptor in rat hippocampal slice assessed as amplitude of AMPA-mediated […] postsynaptic field potential in CA1 area at 10 uM; assay type: tissue-based; conditions: Hippocampus; in short: as §2
[9] = species: Rattus norvegicus; experiment: Positive allosteric modulation of AMPA receptor in rat hippocampal slice assessed as half-width of AMPA-mediated […] postsynaptic field potential in CA1 area at 3 uM; assay type: tissue-based; conditions: Hippocampus; in short: as §2
[10] = species: Rattus norvegicus; experiment: Positive allosteric modulation of AMPA receptor in rat hippocampal slice assessed as half-width of AMPA-mediated […] postsynaptic field potential in CA1 area at 10 uM; assay type: tissue-based; conditions: Hippocampus; in short: as §2
[11] = Drug uptake in mouse brain at 3 mg/kg, po qd after 20 mins by LC-MS/MS analysis; assay type: ADME, organism-based; parameters: dose 3 mg/kg, route oral; conditions: read-out: Drug uptake
In short: (§3)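 NMRI mice dosed orally, killed by decapitation 20 min later; brain and blood rapidly removed and frozen, compound quantified by LC−MS/MS. Brain in ng/g, plasma in ng/mL; n = 3.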

[12] = Drug uptake in mouse plasma at 3 mg/kg, po qd after 20 mins by LC-MS/MS analysis; assay type: ADME, organism-based; parameters: dose 3 mg/kg, route oral; in short: as §3
[13] = Ratio of drug level in mouse brain to plasma at 3 mg/kg, po qd after 20 mins by LC-MS/MS analysis; assay type: ADME, organism-based; parameters: dose 3 mg/kg, route oral
In short: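 Oral dosing in NMRI mice, 20 min before decapitation; brain and plasma levels measured by LC−MS/MS (n = 3), ratio taken as [brain]/[plasma] in mL/g.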

[14] = system: Hippocampus; experiment: Potentiation of high-frequency stimulation-induced synaptic response in Wistar rat hippocampal dentate gyrus assessed as excitatory postsynaptic field potential at 3 mg/kg, ip after 3 hrs; assay type: functional, organism-based; parameters: dose 3 mg/kg
In short: (§4)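 Anesthetized Wistar rats dosed ip; perforant-path stimulation with dentate gyrus responses. 1 h after dosing, LTP induced by tetanic high-frequency stimulation and responses followed 3 h; eight responses averaged (every 2 min), normalized to 60 min baseline. n = 8 per group; Dunnett test after two-way ANOVA versus vehicle.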

[15] = system: Hippocampus; experiment: Potentiation of high-frequency stimulation-induced synaptic response in Wistar rat hippocampal dentate gyrus assessed as excitatory postsynaptic field potential at 10 mg/kg, ip after 3 hrs; assay type: functional, organism-based; parameters: dose 10 mg/kg; in short: as §4
[16] = system: Hippocampus; experiment: Potentiation of high-frequency stimulation-induced synaptic response in Wistar rat hippocampal dentate gyrus assessed as increase in long-term potentiation at 10 mg/kg, ip after 1 hr; assay type: functional, organism-based; parameters: dose 10 mg/kg; in short: as §4
[17] = system: Hippocampus; experiment: Potentiation of tetanus-induced synaptic response in Wistar rat hippocampal dentate gyrus at 3 mg/kg, ip measured first 18 mins; assay type: functional, organism-based; parameters: dose 3 mg/kg
In short: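 Anesthetized Wistar rats, dosed ip at 3 or 10 mg/kg, n = 8 per group. Dentate gyrus responses evoked by perforant-path stimulation every 2 min, averaged over eight stimulations and normalized to the 60 min baseline. High-frequency tetanus given 1 h after dosing, with recording for 3 h. Potentiation duration judged per group against the 6 min pre-tetanus period.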

[18] = system: Hippocampus; experiment: Potentiation of tetanus-induced synaptic response in Wistar rat hippocampal dentate gyrus at 3 mg/kg, ip measured during 42 mins; assay type: functional, organism-based; parameters: dose 3 mg/kg
[19] = system: Mus musculus; experiment: Increase in object recognition task in CD1 mouse at 1 mg/kg, po after 24 hrs; assay type: functional, organism-based; parameters: dose 1 mg/kg
In short: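 Three-session test (habituation, familiarization, recognition) given at 24 h intervals in CD1 mice, compound given orally 1 h before each session. Durations of exploring new versus familiar objects recorded; mean + SEM, paired Student's t test versus familiar object.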

[20] = target: Glutamate receptor 2 (Homo sapiens, UniProt P42262); experiment: Binding affinity to GluA2-LBD-L483Y-N754S complex (unknown origin) by isothermal titration calorimetry
In short: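 Direct ITC titration at 25 °C. 20 × 2 μL injections at 3 min, the first 0.4 μL. First point discarded and dilution heat subtracted before a single-site fit. Mean of three titrations.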

Sequence of Glutamate receptor 2 (P42262 whole entry, the tested form may be a part): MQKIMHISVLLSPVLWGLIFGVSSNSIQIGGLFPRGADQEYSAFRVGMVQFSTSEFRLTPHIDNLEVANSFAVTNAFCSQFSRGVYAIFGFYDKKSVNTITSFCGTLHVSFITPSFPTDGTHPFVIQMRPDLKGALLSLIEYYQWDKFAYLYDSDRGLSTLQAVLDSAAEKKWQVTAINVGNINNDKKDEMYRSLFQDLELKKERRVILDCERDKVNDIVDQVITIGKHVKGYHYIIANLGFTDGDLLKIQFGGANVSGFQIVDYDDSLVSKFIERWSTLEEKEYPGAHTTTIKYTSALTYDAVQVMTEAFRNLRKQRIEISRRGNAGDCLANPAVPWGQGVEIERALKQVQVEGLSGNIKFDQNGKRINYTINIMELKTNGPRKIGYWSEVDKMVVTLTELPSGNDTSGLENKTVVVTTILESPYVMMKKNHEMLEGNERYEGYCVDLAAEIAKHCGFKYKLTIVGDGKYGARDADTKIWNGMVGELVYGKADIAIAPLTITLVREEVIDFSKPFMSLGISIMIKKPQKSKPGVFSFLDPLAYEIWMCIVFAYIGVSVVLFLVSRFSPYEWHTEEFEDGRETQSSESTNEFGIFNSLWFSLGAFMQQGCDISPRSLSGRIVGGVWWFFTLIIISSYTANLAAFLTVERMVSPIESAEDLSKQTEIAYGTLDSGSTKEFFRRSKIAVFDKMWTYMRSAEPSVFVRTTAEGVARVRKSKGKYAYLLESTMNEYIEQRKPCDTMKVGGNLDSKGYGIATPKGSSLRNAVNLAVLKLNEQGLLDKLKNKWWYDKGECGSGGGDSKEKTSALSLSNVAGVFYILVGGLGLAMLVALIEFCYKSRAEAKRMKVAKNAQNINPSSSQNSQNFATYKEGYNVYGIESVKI

SMILES	Activity [1] [µM]	Emax [2]	Activity [3] [%]	EC50 [4] [µM]	other results
O=S1(=O)NCN(C2CC2)c2ncc(Cl)cc21	2.4	> 7	276		
O=S1(=O)NCN(C2CC2)c2ccc(Cl)cc21	0.68	11	411	2.9	Activity [5]: 10%; Activity [6]: 145%; Activity [7]: 5.3%; Activity [8]: 58%; Activity [9]: 9%; Activity [10]: 113%; concentration at 20 min [11]: 72.7 ng/g; concentration at 20 min [12]: 64.7 ng/mL; Kp at 20 min [13]: 1.12; Activity [14]: Active; Activity [15]: Active; Activity [16]: Active; Activity [17]: Active; Activity [18]: Active; Activity [19]: Active
O=S1(=O)NCN(C2CC2)c2cccnc21	0.35	10	323	1.5	
O=S1(=O)NCN(C2CC2)c2cccc(Cl)c21	2	> 9	352		
CCN1CNS(=O)(=O)c2cnccc21					Kd [20]: 1200 µM
O=S1(=O)NCN(C2CC2)c2cc(Cl)ccc21	5.2	> 5	327		
O=S1(=O)NCN(C2CC2)c2ccc(F)cc21	0.27	15		0.9	Kd [20]: 0.35 µM
O=S1(=O)NCN(C2CC2)c2ncccc21	13.9	> 4	221		
O=S1(=O)NCN(C2CC2)c2ccncc21	4.4	> 11	330		
O=S1(=O)NCN(C2CC2)c2c(Cl)cccc21	27.1	> 3	196		

— ChEMBL document CHEMBL3351484, “Positive allosteric modulators of 2-amino-3-(3-hydroxy-5-methylisoxazol-4-yl)propionic acid receptors belonging to 4-cyclopropyl-3,4-dihydro-2h-1,2,4-pyridothiadiazine dioxides and diversely chloro-substituted 4-cyclopropyl-3,4-dihydro-2H-1,2,4-benzothiadiazine 1,1-dioxides” (J Med Chem, 2014)
